11 molecules from ChEMBL document CHEMBL1138842, “Fluorinated phenylcyclopropylamines. 2. Effects of aromatic ring substitution and of absolute configuration on inhibition of microbial tyramine oxidase” (J Med Chem, 2004) can be followed below.

Structures can show the parent of a compound that is named as a salt.

Series [1] in a line: Inhibitory concentration against tyramine oxidase of Arthrobacter spp.; Not determined.
Series [2] is described as follows: Ionization constant was determined. In kind it is physicochemical. The procedure, abridged:
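Determined by pH-metric titration in 0.1 M KNO₃ at 21 °C.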

The nature of series [3]: Inhibitory concentration against tyramine oxidase of Arthrobacter spp.; Irreversible inhibition.
The nature of series [4]: Inhibitory concentration against tyramine oxidase of Arthrobacter spp.; Competitive inhibition.
For series [5], the target named is T1, Amine oxidase [flavin-containing] A (Homo sapiens, UniProt P21397).
T1 sequence (P21397 whole entry): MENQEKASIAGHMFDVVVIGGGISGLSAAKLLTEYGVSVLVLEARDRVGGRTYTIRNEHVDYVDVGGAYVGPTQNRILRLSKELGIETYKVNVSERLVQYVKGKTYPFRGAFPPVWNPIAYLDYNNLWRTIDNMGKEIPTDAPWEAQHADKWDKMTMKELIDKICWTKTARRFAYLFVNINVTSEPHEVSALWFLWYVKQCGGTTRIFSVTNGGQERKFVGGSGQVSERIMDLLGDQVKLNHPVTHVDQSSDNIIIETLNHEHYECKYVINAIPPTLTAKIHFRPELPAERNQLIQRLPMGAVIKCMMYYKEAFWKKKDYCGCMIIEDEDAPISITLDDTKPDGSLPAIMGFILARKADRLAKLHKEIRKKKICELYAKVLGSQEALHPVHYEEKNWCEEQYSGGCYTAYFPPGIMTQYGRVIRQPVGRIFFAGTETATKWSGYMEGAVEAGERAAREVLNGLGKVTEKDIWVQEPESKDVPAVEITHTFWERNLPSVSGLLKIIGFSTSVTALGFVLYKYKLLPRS
Kind of series: Inhibitory concentration for human liver monoamine oxidase A.

In series [6] the target is T2, Amine oxidase [flavin-containing] B (Homo sapiens, UniProt P27338).
T2 sequence (P27338 whole entry): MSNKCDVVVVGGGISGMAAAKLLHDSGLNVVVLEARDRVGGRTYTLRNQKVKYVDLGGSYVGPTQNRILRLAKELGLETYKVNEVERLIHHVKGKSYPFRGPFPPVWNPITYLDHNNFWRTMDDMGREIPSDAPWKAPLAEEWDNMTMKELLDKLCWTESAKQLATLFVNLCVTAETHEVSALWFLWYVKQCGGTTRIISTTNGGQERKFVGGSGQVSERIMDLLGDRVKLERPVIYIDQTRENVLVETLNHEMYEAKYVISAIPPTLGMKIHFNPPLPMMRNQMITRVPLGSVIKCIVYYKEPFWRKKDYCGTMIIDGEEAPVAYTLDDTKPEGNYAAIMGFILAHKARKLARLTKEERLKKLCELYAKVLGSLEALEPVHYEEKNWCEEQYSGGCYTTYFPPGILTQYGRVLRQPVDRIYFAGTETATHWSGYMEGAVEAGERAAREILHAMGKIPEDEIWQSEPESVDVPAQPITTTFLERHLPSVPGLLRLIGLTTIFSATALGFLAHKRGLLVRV
The series can be described thus: Inhibitory concentration for human liver monoamine oxidase B.

Series [7] is described as follows: Inhibition concentration against tyramine oxidase of Arthrobacter spp.; Partially irreversible inhibition.

Take `Cc1ccc([C@@]2(F)C[C@@H]2N)cc1`: half-maximal inhibition in series [1] (IC50) required 51 µM. For the same molecule, the pKa in series [2] (read-out: pKa) amounted to 7.04.

As to `NC1CC1c1ccccc1` (stereo not drawn), in series [3], half-maximal inhibition (IC50) required 33 µM. Besides, in series [2] (read-out: pKa), the pKa stood at 8.5.

With `N[C@@H]1C[C@]1(F)c1ccc(F)cc1` (relative stereo), the half-inhibitory concentration (IC50) in series [4] was 8.1 µM. Besides, the pKa in series [2] (read-out: pKa) stood at 7.31.

With `Cc1ccc([C@@]2(F)C[C@H]2N)cc1` (relative stereo), the values for the IC50 in series [5], in series [4] and in series [6] were 6.7 µM, 0.39 µM and 6.7 µM, respectively. The pKa in series [2] (read-out: pKa) was found to be 7.41.

`N[C@@H]1C[C@]1(F)c1ccccc1` (relative stereo) came in with a 50% inhibitory concentration (IC50) in series [7] of 190 µM. In addition, the pKa in series [2] (read-out: pKa) turned out to be 6.98.

The molecule `N[C@H]1C[C@]1(F)c1ccccc1` (relative stereo) had a concentration for half-maximal inhibition (IC50) in series [4] of 3.6 µM. The pKa in series [2] (read-out: pKa) was 7.35.

Consider `N[C@H]1C[C@]1(F)c1ccc(F)cc1` (relative stereo), for which, in series [7], the IC50 amounted to 75 µM. The pKa in series [2] (read-out: pKa) came to 6.88.

`N[C@@H]1C[C@H]1c1ccccc1` (relative stereo) [TRANYLCYPROMINE HYDROCHLORIDE] returned an IC50 in series [4] of 35 µM. For the same molecule, the pKa in series [2] (read-out: pKa) came out at 8.47.

In series [7], `Cl.NC1CC1(F)c1ccc(Cl)cc1` (stereo in doubt) registered an IC50 of 89 µM. This molecule also gave a pKa in series [2] of 6.81.

In series [4], `NC1CC1(F)c1ccc(Cl)cc1` (trans isomer) yielded an IC50 of 3.7 µM. The pKa in series [2] (read-out: pKa) is 7.19.

Consider `NNC(N)=O` [HYDRAZINECARBOXAMIDE], for which the IC50 in series [5] was determined as 6.7 µM.

The IC50 is the concentration that inhibits the measured activity by half. A lower IC50 goes with greater potency in that assay. By pKa is commonly meant the pH at which an ionisable group is half protonated.
